Calls of active or inactive are those of the source. The rule behind the calls is not given here.
Key:
[1] = target: T1, Histone deacetylase (Homo sapiens) (UniProt Q13547+O15379+Q9UBN7+Q92769+Q9UQL6+Q8WUI4+Q9BY41+Q96DB2+P56524+Q9UKV0+Q969S8); experiment: Inhibition of HDAC in human MDA-MB-231 cells assessed as increase in histone H3K9 acetylation at 0.1 to 2.5uM incubated for 48 hrs by Western blot method; format: cell-based
Method in brief: (§1)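 Cells treated 48 h at the indicated concentrations, with a reference HDAC inhibitor at 0.25 µM as positive control on each blot. Lysed in 1% SDS, 10 mM EDTA, 50 mM Tris-HCl pH 8.1 with protease/phosphatase inhibitors, then sonicated. Equal protein by SDS-PAGE on nitrocellulose. Primary antibodies 1:1000 overnight at 4°C, HRP secondary, ECL. Blots for pan-H3 and H3K9 acetylation, tubulin acetylation and Notch1.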

[2] = target: Histone deacetylase 5 (Homo sapiens) (UniProt Q9UQL6); experiment: Inhibition of human HDAC5 at 1 uM using Boc-Lys(trifluoroacetyl)-AMC substrate
Histone deacetylase 5 (Homo sapiens), sequence (Q9UQL6 whole entry, canonical isoform): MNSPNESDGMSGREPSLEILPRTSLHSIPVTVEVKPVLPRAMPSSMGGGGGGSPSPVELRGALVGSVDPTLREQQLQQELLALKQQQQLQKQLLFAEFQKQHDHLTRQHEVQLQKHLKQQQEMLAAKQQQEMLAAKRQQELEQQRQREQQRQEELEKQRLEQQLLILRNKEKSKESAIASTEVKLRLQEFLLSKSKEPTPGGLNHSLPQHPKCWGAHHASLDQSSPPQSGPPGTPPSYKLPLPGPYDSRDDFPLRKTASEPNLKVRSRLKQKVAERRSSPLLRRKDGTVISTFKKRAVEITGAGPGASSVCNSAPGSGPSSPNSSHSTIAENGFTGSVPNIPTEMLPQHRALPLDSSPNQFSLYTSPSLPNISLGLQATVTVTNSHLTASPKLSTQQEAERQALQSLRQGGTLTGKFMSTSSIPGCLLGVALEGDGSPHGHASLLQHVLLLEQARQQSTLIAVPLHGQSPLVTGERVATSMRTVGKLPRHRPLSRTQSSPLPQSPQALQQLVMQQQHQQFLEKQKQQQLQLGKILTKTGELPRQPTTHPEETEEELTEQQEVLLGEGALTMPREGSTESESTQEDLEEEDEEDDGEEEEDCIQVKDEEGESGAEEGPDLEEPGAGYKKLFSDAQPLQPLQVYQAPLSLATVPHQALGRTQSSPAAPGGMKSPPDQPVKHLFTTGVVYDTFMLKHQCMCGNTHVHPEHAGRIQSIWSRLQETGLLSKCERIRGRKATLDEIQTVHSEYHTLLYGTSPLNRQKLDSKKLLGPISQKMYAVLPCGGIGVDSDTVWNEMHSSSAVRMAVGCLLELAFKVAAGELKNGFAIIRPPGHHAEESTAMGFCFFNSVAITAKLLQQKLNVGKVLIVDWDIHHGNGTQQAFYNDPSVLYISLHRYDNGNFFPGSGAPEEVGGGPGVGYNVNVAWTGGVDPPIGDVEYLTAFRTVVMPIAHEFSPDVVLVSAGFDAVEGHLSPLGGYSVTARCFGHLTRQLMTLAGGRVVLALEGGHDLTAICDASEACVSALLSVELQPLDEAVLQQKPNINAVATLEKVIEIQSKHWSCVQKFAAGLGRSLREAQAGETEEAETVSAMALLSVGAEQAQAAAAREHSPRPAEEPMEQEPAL
Method in brief: (§2)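 Isoform profiling run by a commercial vendor with compounds at 1 µM. Values are percent inhibition, each the average of two determinations.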

[3] = target: T2, Histone deacetylase 1 (Homo sapiens, UniProt Q13547); experiment: Inhibition of human HDAC1 at 1 uM using p53 (379 to 382 residues) derived fluorogenic peptide RHKKAc; method in brief: as §2
T2 sequence (Q13547 whole entry, the tested form may be a part): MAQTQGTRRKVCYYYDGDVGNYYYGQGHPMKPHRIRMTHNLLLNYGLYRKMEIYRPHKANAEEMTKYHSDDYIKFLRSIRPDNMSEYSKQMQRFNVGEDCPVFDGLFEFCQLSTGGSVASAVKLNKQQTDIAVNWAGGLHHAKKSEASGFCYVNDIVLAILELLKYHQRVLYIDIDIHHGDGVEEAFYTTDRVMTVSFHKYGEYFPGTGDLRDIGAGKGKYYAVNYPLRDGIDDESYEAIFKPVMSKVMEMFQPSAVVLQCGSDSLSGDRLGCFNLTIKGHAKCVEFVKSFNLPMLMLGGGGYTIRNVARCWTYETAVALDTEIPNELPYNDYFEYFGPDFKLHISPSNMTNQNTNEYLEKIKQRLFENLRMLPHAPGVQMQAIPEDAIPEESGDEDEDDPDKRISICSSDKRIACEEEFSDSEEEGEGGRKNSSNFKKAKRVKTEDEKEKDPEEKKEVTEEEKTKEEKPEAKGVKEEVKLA

[4] = target: Histone deacetylase 3/Nuclear receptor corepressor 2 (HDAC3/NCoR2) (Homo sapiens) (UniProt O15379+Q9Y618); experiment: Inhibition of human HDAC3/NCOR2 at 1 uM using p53 (379 to 382 residues) derived fluorogenic peptide RHKKAc; format: protein-complex assay; method in brief: as §2
[5] = target: T3, Histone deacetylase 2 (Homo sapiens, UniProt Q92769); experiment: Inhibition of human HDAC2 at 1 uM using p53 (379 to 382 residues) derived fluorogenic peptide RHKKAc; method in brief: as §2
T3 sequence (Q92769 whole entry, the tested form may be a part): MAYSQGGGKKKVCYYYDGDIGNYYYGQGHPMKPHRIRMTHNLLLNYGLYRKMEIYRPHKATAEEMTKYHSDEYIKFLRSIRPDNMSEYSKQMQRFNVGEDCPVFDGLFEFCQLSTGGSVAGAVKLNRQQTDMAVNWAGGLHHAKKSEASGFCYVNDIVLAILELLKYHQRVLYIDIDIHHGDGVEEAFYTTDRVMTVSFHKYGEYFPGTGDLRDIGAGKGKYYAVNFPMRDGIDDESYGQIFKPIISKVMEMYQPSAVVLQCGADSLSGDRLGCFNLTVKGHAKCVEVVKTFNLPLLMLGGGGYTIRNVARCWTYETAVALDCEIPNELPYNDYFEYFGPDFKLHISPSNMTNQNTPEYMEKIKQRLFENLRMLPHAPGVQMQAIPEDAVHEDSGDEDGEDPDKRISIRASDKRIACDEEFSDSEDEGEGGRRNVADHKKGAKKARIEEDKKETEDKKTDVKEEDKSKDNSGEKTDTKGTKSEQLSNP

[6] = target: T4, Protein deacetylase HDAC6 (Homo sapiens) (UniProt Q9UBN7); experiment: Inhibition of HDAC6 in human MDA-MB-231 cells assessed as increase in histone H3K9 acetylation at 0.1 to 2.5uM incubated for 48 hrs by Western blot method; format: cell-based; settings: in the assay text read “tubulin acetylation” for “histone H3K9 acetylation”; method in brief: as §1
T4 sequence (whole entry): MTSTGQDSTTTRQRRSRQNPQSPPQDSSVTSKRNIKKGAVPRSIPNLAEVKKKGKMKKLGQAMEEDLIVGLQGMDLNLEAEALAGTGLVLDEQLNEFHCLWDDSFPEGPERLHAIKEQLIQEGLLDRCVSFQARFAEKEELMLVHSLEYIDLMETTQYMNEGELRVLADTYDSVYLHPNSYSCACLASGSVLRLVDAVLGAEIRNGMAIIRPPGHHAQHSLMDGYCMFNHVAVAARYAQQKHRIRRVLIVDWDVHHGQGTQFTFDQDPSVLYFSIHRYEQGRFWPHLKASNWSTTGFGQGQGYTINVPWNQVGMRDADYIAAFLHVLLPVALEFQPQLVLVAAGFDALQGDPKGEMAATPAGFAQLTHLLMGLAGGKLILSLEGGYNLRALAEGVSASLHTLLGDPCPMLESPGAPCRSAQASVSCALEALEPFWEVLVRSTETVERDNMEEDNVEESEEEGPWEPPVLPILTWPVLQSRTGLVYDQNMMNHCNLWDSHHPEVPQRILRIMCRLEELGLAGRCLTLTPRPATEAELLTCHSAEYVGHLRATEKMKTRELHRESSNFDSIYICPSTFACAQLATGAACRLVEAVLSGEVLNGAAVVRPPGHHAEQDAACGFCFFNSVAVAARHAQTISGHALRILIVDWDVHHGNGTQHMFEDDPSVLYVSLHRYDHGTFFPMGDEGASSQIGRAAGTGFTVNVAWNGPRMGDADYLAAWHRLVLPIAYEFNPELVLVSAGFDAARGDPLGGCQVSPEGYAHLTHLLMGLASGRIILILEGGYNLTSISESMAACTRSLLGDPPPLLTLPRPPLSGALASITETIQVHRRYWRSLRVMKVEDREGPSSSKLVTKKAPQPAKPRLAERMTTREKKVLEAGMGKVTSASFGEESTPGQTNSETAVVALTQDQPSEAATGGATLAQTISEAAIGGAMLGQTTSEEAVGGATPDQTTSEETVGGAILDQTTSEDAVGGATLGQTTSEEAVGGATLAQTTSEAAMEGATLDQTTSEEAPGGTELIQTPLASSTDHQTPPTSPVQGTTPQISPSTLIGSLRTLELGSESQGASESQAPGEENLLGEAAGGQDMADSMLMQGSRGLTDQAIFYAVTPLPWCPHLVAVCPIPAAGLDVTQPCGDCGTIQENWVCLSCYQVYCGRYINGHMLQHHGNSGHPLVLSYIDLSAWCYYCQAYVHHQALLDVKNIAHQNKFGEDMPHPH

[7] = target: T5, Histone deacetylase 8 (Homo sapiens) (UniProt Q9BY41); experiment: Inhibition of HDAC8 in human MDA-MB-231 cells assessed as reduction in Notch1 expression at 2.5uM incubated for 48 hrs by Western blot method; format: cell-based; method in brief: as §1
T5 sequence (whole entry): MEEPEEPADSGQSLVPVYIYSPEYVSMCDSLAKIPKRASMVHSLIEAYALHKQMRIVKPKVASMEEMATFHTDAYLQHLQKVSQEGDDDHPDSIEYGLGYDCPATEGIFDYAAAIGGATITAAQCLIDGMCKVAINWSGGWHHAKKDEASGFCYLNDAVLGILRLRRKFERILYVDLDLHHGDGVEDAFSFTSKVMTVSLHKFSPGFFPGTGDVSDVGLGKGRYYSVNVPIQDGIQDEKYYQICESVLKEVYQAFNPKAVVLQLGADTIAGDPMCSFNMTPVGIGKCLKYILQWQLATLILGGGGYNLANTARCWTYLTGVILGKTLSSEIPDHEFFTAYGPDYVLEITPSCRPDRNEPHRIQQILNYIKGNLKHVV

[8] = target: T5, Histone deacetylase 8 (Homo sapiens); experiment: Inhibition of human HDAC8 at 1 uM using p53 (379 to 382 residues) derived fluorogenic peptide RHKAcKAc; method in brief: as §2
[9] = target: Histone deacetylase 4 (Homo sapiens) (UniProt P56524); experiment: Inhibition of human HDAC4 at 1 uM using Boc-Lys(trifluoroacetyl)-AMC substrate; method in brief: as §2
Histone deacetylase 4 (Homo sapiens), sequence (P56524 whole entry, the tested form may be a part): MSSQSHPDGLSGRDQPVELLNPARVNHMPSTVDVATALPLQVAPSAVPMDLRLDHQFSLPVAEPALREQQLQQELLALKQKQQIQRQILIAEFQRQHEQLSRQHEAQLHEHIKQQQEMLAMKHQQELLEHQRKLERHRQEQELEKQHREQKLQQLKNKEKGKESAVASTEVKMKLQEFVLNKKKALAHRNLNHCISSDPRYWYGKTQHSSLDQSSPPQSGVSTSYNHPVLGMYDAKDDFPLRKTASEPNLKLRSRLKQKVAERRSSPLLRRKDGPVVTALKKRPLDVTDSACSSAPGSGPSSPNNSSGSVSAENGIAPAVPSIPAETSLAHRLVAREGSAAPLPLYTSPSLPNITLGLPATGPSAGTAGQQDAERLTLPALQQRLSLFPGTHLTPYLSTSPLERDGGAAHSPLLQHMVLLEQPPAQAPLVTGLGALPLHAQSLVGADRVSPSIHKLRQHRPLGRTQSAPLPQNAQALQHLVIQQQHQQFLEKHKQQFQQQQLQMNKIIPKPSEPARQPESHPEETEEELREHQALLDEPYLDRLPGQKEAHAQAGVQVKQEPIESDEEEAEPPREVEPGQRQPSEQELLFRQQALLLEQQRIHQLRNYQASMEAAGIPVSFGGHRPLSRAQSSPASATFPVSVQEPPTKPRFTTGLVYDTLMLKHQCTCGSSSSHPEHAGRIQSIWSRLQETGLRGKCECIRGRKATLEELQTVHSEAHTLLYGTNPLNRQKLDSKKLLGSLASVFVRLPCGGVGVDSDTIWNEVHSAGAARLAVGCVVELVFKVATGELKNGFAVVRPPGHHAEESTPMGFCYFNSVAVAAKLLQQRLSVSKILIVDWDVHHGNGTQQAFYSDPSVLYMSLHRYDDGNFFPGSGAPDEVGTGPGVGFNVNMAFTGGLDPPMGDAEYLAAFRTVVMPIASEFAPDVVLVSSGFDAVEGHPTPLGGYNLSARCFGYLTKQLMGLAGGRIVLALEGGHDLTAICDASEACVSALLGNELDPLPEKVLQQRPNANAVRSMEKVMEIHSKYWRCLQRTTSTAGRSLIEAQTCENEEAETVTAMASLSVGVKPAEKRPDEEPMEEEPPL

[10] = target: T4, Protein deacetylase HDAC6 (Homo sapiens); experiment: Inhibition of human HDAC6 at 1 uM using p53 (379 to 382 residues) derived fluorogenic peptide RHKKAc; method in brief: as §2
[11] = target: T1, Histone deacetylase (Homo sapiens); experiment: Inhibition of HDAC in human MDA-MB-231 cells assessed as increase in histone H3 acetylation at 0.1 to 2.5uM incubated for 48 hrs by Western blot method; format: cell-based; method in brief: as §1
[12] = target: T5, Histone deacetylase 8 (Homo sapiens); experiment: Inhibition of HDAC8 in human MDA-MB-231 cells assessed as reduction in Notch1 expression at 0.25 uM incubated for 48 hrs by Western blot method; format: cell-based; method in brief: as §1
[13] = target: T4, Protein deacetylase HDAC6 (Homo sapiens); experiment: Inhibition of HDAC6 in human MDA-MB-231 cells assessed as increase in histone H3K9 acetylation at 0.25 uM incubated for 48 hrs by Western blot method; format: cell-based; settings: in the assay text read “tubulin acetylation” for “histone H3K9 acetylation”; method in brief: as §1
[14] = target: T5, Histone deacetylase 8 (Homo sapiens); experiment: Inhibition of HDAC8 in human MDA-MB-231 cells assessed as reduction in Notch1 expression at 0.1 to 2.5uM incubated for 48 hrs by Western blot method; format: cell-based; method in brief: as §1
[15] = target: Histone deacetylase 3 (Homo sapiens) (UniProt O15379); experiment: Inhibition of HDAC3 in human MDA-MB-231 cells assessed as increase in histone H3 acetylation at 0.5 to 5 uM by immunoblotting; format: cell-based
Histone deacetylase 3 (Homo sapiens), sequence (O15379 whole entry): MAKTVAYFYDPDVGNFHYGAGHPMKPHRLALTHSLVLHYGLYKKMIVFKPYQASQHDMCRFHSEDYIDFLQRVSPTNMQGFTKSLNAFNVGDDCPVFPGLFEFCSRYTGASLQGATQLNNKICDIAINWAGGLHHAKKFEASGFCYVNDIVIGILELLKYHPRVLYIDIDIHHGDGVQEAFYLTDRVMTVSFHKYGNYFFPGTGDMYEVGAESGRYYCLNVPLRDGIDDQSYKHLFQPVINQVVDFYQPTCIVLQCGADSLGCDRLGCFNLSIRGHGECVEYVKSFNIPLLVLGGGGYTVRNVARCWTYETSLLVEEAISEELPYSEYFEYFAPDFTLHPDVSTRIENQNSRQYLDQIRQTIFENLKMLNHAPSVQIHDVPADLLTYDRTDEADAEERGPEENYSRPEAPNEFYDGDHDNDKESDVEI
Method in brief: (§3)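 Monolayer cells treated in 5% FBS at graded concentrations. Lysed in SDS/EDTA/Tris pH 8.1 buffer, equal protein immunoblotted with primary antibodies 1:1000 overnight at 4°C. Detected by ECL for phospho-Akt, β-catenin and histone H3 pan/H3K9 acetylation.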

[16] = test system: MDA-MB-231; experiment: Cytotoxicity in human MDA-MB-231 cells assessed as reduction in cell viability incubated for 24 to 72 hrs by MTT assay; format: functional, cell-based
Method in brief: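 MDA-MB-231 seeded 5,000 cells/well with 10% FBS, left overnight, then exposed to agents in 5% FBS for 24, 48 and 72 h. MTT added for 1 h, dye dissolved in DMSO, absorbance at 560 nm. Viability given as percent of the matching vehicle-treated control. N = 6.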

[17] = test system: MDA-MB-231; experiment: Inhibition of mammosphere formation of human MDA-MB-231 cells incubated for 7 days; settings: MDA-MB-231, 168 h
[18] = target: T2, Histone deacetylase 1; experiment: Inhibition of human HDAC1 using p53 (379 to 382 residues) derived fluorogenic peptide RHKKAc
[19] = test system: MDA-MB-231; experiment: Inhibition of colony formation of human MDA-MB-231 cells incubated for 48 hrs by crystal violet staining based assay; settings: MDA-MB-231, 48 h
[20] = target: Histone deacetylase 3 (Homo sapiens) (UniProt O15379); experiment: Inhibition of HDAC3 in human MDA-MB-231 cells assessed as reduction in beta-catenin expression at 0.5 to 5 uM by immunoblotting; format: cell-based; method in brief: as §3
[21] = test system: MDA-MB-231; experiment: Growth inhibition of human MDA-MB-231 cells incubated for 48 to 72 hrs by crystal violet staining based assay; format: functional, cell-based
Method in brief: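 Cells plated at 5000/well and left overnight, then treated in 5% FBS for 24, 48 and 72 h. Washed with PBS, stained 20 min with 0.5% crystal violet in 20% methanol, stain solubilized in 2% SDS, absorbance read at 550. Growth inhibition calculated as (1-Nt/Nc) x 100 against vehicle wells. N = 6.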

[22] = target: Histone deacetylase 3/Nuclear receptor corepressor 2 (HDAC3/NCoR2) (Homo sapiens, UniProt O15379); experiment: Inhibition of human HDAC3/NCOR2 using p53 (379 to 382 residues) derived fluorogenic peptide RHKKAc; format: protein-complex assay
[23] = target: T3, Histone deacetylase 2; experiment: Inhibition of human HDAC2 using p53 (379 to 382 residues) derived fluorogenic peptide RHKKAc
[24] = target: Histone deacetylase 3 (Homo sapiens) (UniProt O15379); experiment: Inhibition of HDAC3 in human MDA-MB-231 cells assessed as reduction in Akt phosphorylation at 0.5 to 5 uM by immunoblotting; format: cell-based; method in brief: as §3
[25] = test system: MDA-MB-231; experiment: Effect on beta-catenin mRNA expression in human MDA-MB-231 cells at 0.5 to 5 uM by RT-PCR method; format: cell-based; settings: mda-mb-231, 5 µM
Method in brief: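 Monolayer cells treated at graded concentrations. Total RNA isolated with TRIzol. β-catenin mRNA assessed by RT-PCR with β-actin as reference.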

With CC(C)[C@@H](C(=O)Nc1ccc(C(=O)Nc2ccccc2N)cc1)c1ccccc1 the inhibition [1] was “Active”, the inhibition [2] was 9% and the inhibition [3] was 80%. For the same compound, the inhibition [4] was 76%, the inhibition [5] was 57% and the inhibition [6] was “inactive”. For the same compound, the inhibition [7] was “Active”, the inhibition [8] was 38% and the inhibition [9] was 9%. For the same compound, the inhibition [10] was 16% and the inhibition [11] was “Active”.
CC(C)[C@H](C(=O)Nc1ccc(C(=O)NO)cc1)c1ccccc1 was tested, and the inhibition [2] was 0%, the inhibition [3] was 95% and the inhibition [12] was “Active”. The inhibition [4] was 93%, the inhibition [5] was 72% and the inhibition [8] was 87%. For the same compound, the inhibition [9] was 21%, the inhibition [10] was 100% and the inhibition [13] was “Active”.
CC(C)[C@H](C(=O)Nc1ccc(C(=O)Nc2ccccc2N)cc1)c1ccccc1 was tested, and the inhibition [1] was “Active”, the inhibition [2] was 0% and the inhibition [3] was 55%. The inhibition [4] was 30%, the inhibition [5] was 31% and the inhibition [6] was “inactive”. For the same compound, the inhibition [8] was 7%, the inhibition [9] was 0% and the inhibition [10] was 20%. For the same compound, the inhibition [11] was “Active” and the inhibition [14] was “inactive”.
With Nc1cc(F)ccc1NC(=O)c1ccc(NC(=O)Cc2ccccc2)cc1 the inhibition [15] was “Dose-dependent effect”, the IC50 [16] was ≥ 10 µM and the IC50 [17] was 0.5 to 1 µM. For the same compound, the IC50 [18] was 2.3 µM, the IC50 [19] was 0.5 to 1 µM and the inhibition [20] was “Dose-dependent effect”. For the same compound, the IC50 [21] was ≥ 10 µM, the IC50 [22] was 0.18 µM and the IC50 [23] was 3.2 µM. For the same compound, the inhibition [24] was “Dose-dependent effect” and the Activity [25] was “Non-Toxic”.
